NCF1 inh: blocks human p47phox regulatory protein of NADPH oxidases | P14598 | inhibition, % at 24.7 µM | 0.53% of 220,000 active | p47phox/p22phox peptide binding, fluorescence polarization, 2 h;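 also: 0% = p47phox with labelled peptide and 100% = labelled peptide alone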
Target sequence (P14598 whole entry, looked up): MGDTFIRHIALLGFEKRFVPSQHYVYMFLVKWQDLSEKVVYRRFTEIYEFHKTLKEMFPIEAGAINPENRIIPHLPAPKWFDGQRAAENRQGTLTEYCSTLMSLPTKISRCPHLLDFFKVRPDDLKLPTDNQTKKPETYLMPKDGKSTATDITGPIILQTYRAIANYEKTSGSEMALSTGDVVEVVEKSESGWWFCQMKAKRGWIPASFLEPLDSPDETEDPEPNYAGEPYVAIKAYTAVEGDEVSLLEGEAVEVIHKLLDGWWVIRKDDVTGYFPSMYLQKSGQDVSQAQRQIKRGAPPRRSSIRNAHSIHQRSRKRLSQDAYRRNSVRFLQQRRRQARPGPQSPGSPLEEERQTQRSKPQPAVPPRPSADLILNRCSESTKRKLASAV
WT yeast gro inh: growth inhibition of WT yeast, mitochondrial fusion screen | mitochondrial fusion phenotypic screen, WT strain | inhibition, % at 10 µM | 2.1% of 190,000 active | AID 1362; in the data active = inhibition above about 58%; tested in S. cerevisiae
eIF4E-4G inh: eIF4E/eIF4G interaction inhibition in translation initiation. P63073+Q04637. 0.37% of 220,000 active. inhibition, % at 21.7 µM. TR-FRET eIF4E-eIF4GI(517-606) binding, 2 h;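 also: 0% = full FRET control wells and 100% = background wells lacking eIF4GI fragment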
14-3-3 Bad inh: disrupts binding of bovine 14-3-3 zeta to phospho-Bad peptide. P63103. TR-FRET 14-3-3zeta/Dy647-pBad peptide displacement, 1 h. inhibition, % at 21.7 µM. 0.71% of 220,000 active. AID 781;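 active = inhibition above about 70%, limit read from the data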;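 also: 0% = full 14-3-3 plus peptide FRET controls and 100% = background without 14-3-3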
EBV gp42 block: blocks Epstein-Barr virus glycoprotein 42 binding. Q1HVG2. AID 1085. Fluorescence polarization binding assay, mP read-out. inhibition, % (tested at 21.74 µM). 0.42% of 220,000 active; in the data active = inhibition above about 50%
RBBP9 inhibitor: inhibitors of human serine hydrolase RBBP9. O75884. inhibition, % at 7.94 µM. 0.2% of 220,000 active. recombinant RBBP9, FP-Rh probe fluorescence polarization. AID 1515;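 active = inhibition above the campaign mean of all tested compounds plus 3 SD, cut at about 14% in these data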;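 also: plate controls were DMSO wells with RBBP9 for no effect and wells lacking RBBP9 protein for full effect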
Target sequence (O75884 whole entry, looked up): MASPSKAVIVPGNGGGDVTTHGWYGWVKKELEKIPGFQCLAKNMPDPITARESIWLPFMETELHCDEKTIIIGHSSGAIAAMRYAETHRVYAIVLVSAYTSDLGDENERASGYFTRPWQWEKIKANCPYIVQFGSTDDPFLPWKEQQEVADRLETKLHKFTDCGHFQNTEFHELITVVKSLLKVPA
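Test system – recombinant human RBBP9 · Input – RBBP9 2.5 µM in dispensing solution, pre-mixing · Medium – Tris buffer pH 8.0, NaCl, Pluronic · Schedule – preincubation 30 min plus labeling 45 min at 25 °C · Measured by – fluorescence polarization · Measure – % inhibition · Controls – DMSO and no-protein wells · Replicates – one well per compound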
* hit, by the source's call; [ ] = dose if it differs, or a comment. Hits are enriched below; roughly 3.7% of the tested compounds scored in any of these assays.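 The calls were made as follows, unless noted: active = inhibition above about 30% (limit read from the data); inactive = the rest.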

Cn1ccnc1SCC(=O)N1CCN(S(=O)(=O)c2ccccc2)CC1 was read as NCF1 inh -1, WT yeast gro inh -1, eIF4E-4G inh 1, 14-3-3 Bad inh -6, EBV gp42 block 3 and RBBP9 inhibitor -4.
O=C(NC1=NCCS1)c1cc(-c2cccc(Br)c2)nc2ccccc12 was read as NCF1 inh -33, WT yeast gro inh 80*, eIF4E-4G inh 1, 14-3-3 Bad inh 4, EBV gp42 block 33 and RBBP9 inhibitor -16.
For N#CC(=C=[N-])c1nc2ccccc2nc1-[n+]1cccc(NC(=O)c2ccc(F)cc2)c1 the results were NCF1 inh 21, eIF4E-4G inh 5, 14-3-3 Bad inh 22, EBV gp42 block -7 and RBBP9 inhibitor 4.
`CCn1nc(NC(=O)Cc2ccc(OC)cc2)c2cc3cc(C)ccc3nc21` gave NCF1 inh -29, eIF4E-4G inh -3, 14-3-3 Bad inh 18, EBV gp42 block -4 and RBBP9 inhibitor -10.
For CCC(=O)Nc1ccc(/C(C)=N\NS(=O)(=O)c2ccc(C)cc2)cc1 the results were NCF1 inh 170*, WT yeast gro inh -17, eIF4E-4G inh -12, 14-3-3 Bad inh -9, EBV gp42 block -8 and RBBP9 inhibitor -2.
Screening CC(/C=N/n1c(-c2cc(C)[nH]n2)n[nH]c1=S)=C\c1ccccc1 returned NCF1 inh 9, WT yeast gro inh -24, eIF4E-4G inh 8, 14-3-3 Bad inh 2, EBV gp42 block -13 and RBBP9 inhibitor 4.
For COc1ccc(N2C(=O)CCC(C(=O)NCCN3CCOCC3)C2c2ccc(OC)c(OC)c2)cc1 (configuration not stated) the results were NCF1 inh -12, eIF4E-4G inh 4, 14-3-3 Bad inh -2, EBV gp42 block -13 and RBBP9 inhibitor -8.
`CC1(C)Cc2c(sc(NC(=O)COc3cccc4ccccc34)c2C#N)C(C)(C)N1` gave NCF1 inh 51*, eIF4E-4G inh -60, 14-3-3 Bad inh -71, EBV gp42 block -16 and RBBP9 inhibitor -8.
Clc1ccc2c(N/N=C/c3ccc(Br)cc3)ccnc2c1 was read as NCF1 inh 22, WT yeast gro inh 99*, eIF4E-4G inh 17, 14-3-3 Bad inh 46, EBV gp42 block -30 and RBBP9 inhibitor -2.
For Cc1ccc(NC(=S)N2CCC(N(C)CC3CCCO3)CC2)cc1 (configuration not stated) the results were NCF1 inh -11, WT yeast gro inh -8, eIF4E-4G inh -2, 14-3-3 Bad inh -17, EBV gp42 block -10 and RBBP9 inhibitor -1.
COc1cc(-c2nc(CN(C)C(C)c3ccncn3)c(C)o2)ccc1F (configuration not stated) was read as NCF1 inh -13, WT yeast gro inh 17, eIF4E-4G inh 1, 14-3-3 Bad inh -20, EBV gp42 block -14 and RBBP9 inhibitor -10.
Screening O=C(Nc1ccc(N2CCCCC2)cc1)c1cccnc1Cl returned NCF1 inh 57*, WT yeast gro inh 15, eIF4E-4G inh -1, 14-3-3 Bad inh -13, EBV gp42 block -6 and RBBP9 inhibitor 2.
`CCN1C(=O)C2C(c3ccc(O)c(OC)c3)NC(C)(C(=O)OC)C2C1=O` (configuration not stated) gave NCF1 inh 38*, WT yeast gro inh -6, eIF4E-4G inh 8, 14-3-3 Bad inh -9, EBV gp42 block 6 and RBBP9 inhibitor -3.
Screening C=CCc1cc(C)ccc1OCCn1ccnc1 returned NCF1 inh -12, WT yeast gro inh 8, eIF4E-4G inh -16, 14-3-3 Bad inh 72*, EBV gp42 block -16 and RBBP9 inhibitor -3.
Screening Cn1c(C(=O)N2CCc3ccccc3C2)cc2oc3ccccc3c21 returned NCF1 inh 0, WT yeast gro inh 66*, eIF4E-4G inh 2, 14-3-3 Bad inh 13, EBV gp42 block -6 and RBBP9 inhibitor -9.
Cc1cc[n+](CC(=O)c2ccc(NC(=O)c3ccccc3)cc2)c2ccccc12 was read as NCF1 inh -4, WT yeast gro inh 61*, eIF4E-4G inh 14, 14-3-3 Bad inh 15, EBV gp42 block -33 and RBBP9 inhibitor -2.
`Cn1c(/C=C/N2CCOCC2)c(C(=O)c2ccc(Br)cc2)c(=O)n(C)c1=O` gave NCF1 inh -7, WT yeast gro inh 77*, eIF4E-4G inh -2, 14-3-3 Bad inh -6, EBV gp42 block -10 and RBBP9 inhibitor -6.
For CCOC(=O)c1c(C)[nH]c(N=Nc2ccc(C)cc2)c1C the results were NCF1 inh -13, WT yeast gro inh 7, eIF4E-4G inh 0, 14-3-3 Bad inh 8, EBV gp42 block 11 and RBBP9 inhibitor -10.
O=C1N=c2ccccc2=C1c1sc(=S)n(Cc2ccccc2Cl)c1O was read as NCF1 inh 0, eIF4E-4G inh 2, 14-3-3 Bad inh -9, EBV gp42 block -2 and RBBP9 inhibitor 4.
`O=C(NC(=S)Nc1cccc(O)c1)c1ccco1` gave NCF1 inh -6, eIF4E-4G inh -1, 14-3-3 Bad inh 0, EBV gp42 block -18 and RBBP9 inhibitor -7.
`C=CCOc1ccc2cccc(/C=N/NC(=O)c3cc4cc([N+](=O)[O-])ccc4s3)c2c1` gave NCF1 inh 41*, WT yeast gro inh -10, eIF4E-4G inh -16, 14-3-3 Bad inh 17, EBV gp42 block -30 and RBBP9 inhibitor -13.
Screening COC(=O)[C@@H]1CC[C@H](C)[C@@H](c2ccc(C)cc2)N1C(=O)c1ccc(/C=N/O[C@@H](C)CN2CCCCc3nc(C)c(C)cc32)cc1 returned NCF1 inh -50, WT yeast gro inh 75*, eIF4E-4G inh 2, 14-3-3 Bad inh -11, EBV gp42 block -23 and RBBP9 inhibitor -12.
`COc1cc2c(cc1OC)C(c1ccccc1)N(C(=O)CCl)CC2` (configuration not stated) gave NCF1 inh -11, WT yeast gro inh -6, eIF4E-4G inh -6, 14-3-3 Bad inh -4, EBV gp42 block -12 and RBBP9 inhibitor -5.
Screening COCCNC(=O)CN(C(=O)Cn1nnc2ccccc21)c1cccc(C)c1C returned NCF1 inh -2, WT yeast gro inh -11, eIF4E-4G inh 2, 14-3-3 Bad inh -11, EBV gp42 block 2 and RBBP9 inhibitor -6.
Screening Cc1cccc(N2CCN(C(=S)Nc3ccc4nc(N5CCN(C)CC5)cc(C)c4c3)CC2)c1C returned NCF1 inh 44*, WT yeast gro inh 27, eIF4E-4G inh -10, 14-3-3 Bad inh 45, EBV gp42 block -1 and RBBP9 inhibitor -13.
CC(C)Oc1ccc(C2CC(=O)N(c3cccc(Br)c3)C2=O)cc1 (configuration not stated) was read as NCF1 inh -2, eIF4E-4G inh 1, 14-3-3 Bad inh 7, EBV gp42 block -6 and RBBP9 inhibitor -11.
For COc1cccc(NC(=O)Nc2ccc(C(C)(C)C)cc2)c1 the results were NCF1 inh -23, WT yeast gro inh 63*, eIF4E-4G inh 66*, 14-3-3 Bad inh -3, EBV gp42 block -4 and RBBP9 inhibitor -4.
Screening O=C1NC(=S)S/C1=C\c1ccc(SCc2ccco2)o1 returned NCF1 inh -80, WT yeast gro inh 69*, eIF4E-4G inh 22, 14-3-3 Bad inh 47, EBV gp42 block -53 and RBBP9 inhibitor 7.
`O=C(Cn1nc(-c2ccccc2Cl)ccc1=O)Nc1ccccc1-c1ccccc1` gave NCF1 inh -18, WT yeast gro inh 67*, eIF4E-4G inh -1, 14-3-3 Bad inh 0, EBV gp42 block 7 and RBBP9 inhibitor -11.

Source: PubChem (several laboratories)
